Experimental data taken from ChEMBL document CHEMBL4725349, “Discovery of First-in-Class Protein Arginine Methyltransferase 5 (PRMT5) Degraders” (J Med Chem, 2020).
Each block holds one compound with its values, some of them ahead of it. Calls of active or inactive are those of the source. No cut-off for these calls is given here.

What was measured:
[1] = target: T1, von Hippel-Lindau disease tumor suppressor/Protein arginine N-methyltransferase 5 (Homo sapiens, UniProt O14744+P40337); assay: Induction of VHL-mediated PRMT5 degradation in human MCF7 cells at 0.2 to 5 uM incubated for 6 days by Western blot analysis; format: cell-based; settings: dose microM 0.2-5, time 6.0 day
In short: (§1)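 MCF-7 cells treated 6 d (0.2, 1 and 5 μM for initial screen, or indicated concentrations). RIPA lysates immunoblotted for PRMT5. Band intensity quantified by densitometry to derive DC50 and Dmax as mean ± SD from three independent experiments; screening blots representative of at least two.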
Target sequence in this assay (O14744 whole entry, looked up): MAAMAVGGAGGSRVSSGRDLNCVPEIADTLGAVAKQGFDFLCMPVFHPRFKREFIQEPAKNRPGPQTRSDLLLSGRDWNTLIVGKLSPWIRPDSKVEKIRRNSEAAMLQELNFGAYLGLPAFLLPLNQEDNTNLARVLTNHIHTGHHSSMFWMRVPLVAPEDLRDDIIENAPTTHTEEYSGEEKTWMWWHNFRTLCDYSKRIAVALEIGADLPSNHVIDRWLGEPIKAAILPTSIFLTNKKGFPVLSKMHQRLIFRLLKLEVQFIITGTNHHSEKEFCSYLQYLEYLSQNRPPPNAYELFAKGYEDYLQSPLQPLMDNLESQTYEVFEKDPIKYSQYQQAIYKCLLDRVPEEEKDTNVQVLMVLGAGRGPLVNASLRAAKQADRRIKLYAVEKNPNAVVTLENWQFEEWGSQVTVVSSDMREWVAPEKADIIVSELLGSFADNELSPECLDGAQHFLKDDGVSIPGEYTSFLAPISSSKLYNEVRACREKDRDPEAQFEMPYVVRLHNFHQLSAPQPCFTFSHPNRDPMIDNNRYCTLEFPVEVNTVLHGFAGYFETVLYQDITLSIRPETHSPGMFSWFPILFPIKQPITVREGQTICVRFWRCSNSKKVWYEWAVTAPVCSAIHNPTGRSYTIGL
Target sequence in this assay (P40337 whole entry, looked up): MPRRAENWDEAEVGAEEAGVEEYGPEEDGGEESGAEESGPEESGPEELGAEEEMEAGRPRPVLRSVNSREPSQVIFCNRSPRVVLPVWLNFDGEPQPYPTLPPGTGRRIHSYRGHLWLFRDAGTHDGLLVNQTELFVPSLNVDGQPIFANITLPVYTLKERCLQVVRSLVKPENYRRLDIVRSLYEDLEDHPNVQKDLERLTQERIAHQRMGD

MCF7 [2] = assay: Antiproliferative activity against human MCF7 cells at 0.1 to 10 uM incubated for 6 days by CellTiter-Glo assay; format: functional, cell-based; settings: dose microM 0.1-10, time 6.0 day
In short: (§2)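 MCF-7 in DMEM + 10% FBS at 37 °C, 5% CO2. Cells exposed to graded concentrations for 6 d, medium with compound refreshed every other day. CellTiter-Glo luminescence, expressed as viability relative to DMSO control; mean ± SD, n = 3.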

[3] = target: PRMT5/MEP50 complex (Homo sapiens) (UniProt O14744+Q9BQA1); assay: Inhibition of human PRMT5/MEP50 assessed as reduction in methyltransferase activity at 5 uM using histone 4 peptide as substrate in presence of [3H]SAM incubated for 30 mins; format: protein-complex assay
[4] = target: T1, von Hippel-Lindau disease tumor suppressor/Protein arginine N-methyltransferase 5; assay: Induction of VHL-mediated PRMT5 degradation in human MCF7 cells at 5 uM incubated for 6 days by Western blot analysis; format: cell-based; settings: time 6.0 day; in short: as §1
Target sequence in this assay (O14744 whole entry, looked up): as the sequence (O14744 whole entry, looked up) above
Target sequence in this assay (P40337 whole entry, looked up): as the sequence (P40337 whole entry, looked up) above

HeLa [5] = assay: Antiproliferative activity against human HeLa cells assessed as reduction in cell viability at 0.1 to 10 uM supplemented with fresh medium containing compound every other day for 6 days by CellTiter-Glo assay; format: functional, cell-based; settings: dose microM 0.1-10, time 6.0 day
In short: (§3)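 HeLa, A549 and A172 grown in DMEM + 10% FBS; Jurkat in RPMI 1640 + 10% FBS; all at 37 °C, 5% CO2. Cells seeded, then treated 6 d with test agent, medium plus compound renewed every other day. Viability read by CellTiter-Glo and normalized to DMSO-treated cells; mean ± SD, n = 3.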

[6] = target: T1, von Hippel-Lindau disease tumor suppressor/Protein arginine N-methyltransferase 5; assay: Induction of VHL-mediated PRMT5 degradation in human MCF7 cells assessed as reduction in SDMA level incubated for 6 days by Western blot analysis; format: cell-based; settings: dose microM 0.1-3, time 6.0 day
In short: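 SDMA read-out: MCF-7 cells given 0.1, 0.3, 1 or 3.0 μM for 6 d; global symmetric dimethylarginine detected on western blot with anti-SDMA antibody.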
Target sequence in this assay (O14744 whole entry, looked up): as the sequence (O14744 whole entry, looked up) above
Target sequence in this assay (P40337 whole entry, looked up): as the sequence (P40337 whole entry, looked up) above

Jurkat [7] = assay: Antiproliferative activity against human Jurkat cells assessed as reduction in cell viability at 0.1 to 10 uM supplemented with fresh medium containing compound every other day for 6 days by CellTiter-Glo assay; format: functional, cell-based; settings: dose microM 0.1-10, time 6.0 day; in short: as §3
A 172 [8] = assay: Antiproliferative activity against human A172 cells assessed as reduction in cell viability at 0.1 to 10 uM supplemented with fresh medium containing compound every other day for 6 days by CellTiter-Glo assay; format: functional, cell-based; settings: dose microM 0.1-10, time 6.0 day; in short: as §3
A549 [9] = assay: Antiproliferative activity against human A549 cells assessed as reduction in cell viability at 0.1 to 10 uM supplemented with fresh medium containing compound every other day for 6 days by CellTiter-Glo assay; format: functional, cell-based; settings: dose microM 0.1-10, time 6.0 day; in short: as §3
[10] = target: von Hippel-Lindau disease tumor suppressor/Methylosome protein WDR77 (Homo sapiens) (UniProt Q9BQA1+P40337); assay: Induction of VHL-mediated WDR77 degradation in human MCF7 cells at 5 uM supplemented with fresh medium containing compound every 2 days for 5 days by LC-MS based LFQ global proteomics analysis; format: cell-based; settings: time 5.0 day
In short: (§4)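 MCF-7 cells given 5 μM compound or DMSO for 5 d, with fresh medium plus compound every 48 h; two biological replicates. Lysis in 8 M urea/50 mM Tris pH 8.0, DTT reduction, iodoacetamide alkylation, overnight trypsin digestion. Peptides run on nanoLC-Q-Exactive HF-X, 130 min gradient. Label-free quantitation; fold changes tested by two-sample t test.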

[11] = target: T1, von Hippel-Lindau disease tumor suppressor/Protein arginine N-methyltransferase 5; assay: Induction of VHL-mediated PRMT5 degradation in human MCF7 cells assessed as PRMT5 level at 5 uM incubated for 7 days in presence of proteasome inhibitor MG-132 by Western blot analysis relative to control; format: cell-based; settings: time 7.0 day
Target sequence in this assay (O14744 whole entry, looked up): as the sequence (O14744 whole entry, looked up) above
Target sequence in this assay (P40337 whole entry, looked up): as the sequence (P40337 whole entry, looked up) above

[12] = Toxicity in Swiss albino mouse assessed as effect on clinical signs at 150 mg/kg, ip; format: organism-based; settings: in vivo
In short: (§5)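 Male Swiss albino mice received one 150 mg/kg IP dose in normal saline. Blood drawn under light isoflurane at 0.25, 0.5, 1, 2, 6 and 12 h, three mice per time point. Plasma acetonitrile-precipitated and quantified by LC-MS/MS (LLOQ 9.25 ng/mL); clinical signs observed.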

[13] = target: T1, von Hippel-Lindau disease tumor suppressor/Protein arginine N-methyltransferase 5; assay: Induction of VHL-mediated PRMT5 degradation in human MCF7 cells incubated for 6 days by Western blot analysis relative to control; format: cell-based; settings: time 6.0 day; in short: as §1
Target sequence in this assay (O14744 whole entry, looked up): as the sequence (O14744 whole entry, looked up) above
Target sequence in this assay (P40337 whole entry, looked up): as the sequence (P40337 whole entry, looked up) above

A549 [14] = assay: Antiproliferative activity against human A549 cells assessed as reduction in cell viability supplemented with fresh medium containing compound every other day for 6 days by CellTiter-Glo assay; format: functional, cell-based; settings: dose microM 0.1-10, time 6.0 day; in short: as §3
HeLa [15] = assay: Antiproliferative activity against human HeLa cells assessed as reduction in cell viability supplemented with fresh medium containing compound every other day for 6 days by CellTiter-Glo assay; format: functional, cell-based; settings: dose microM 0.1-10, time 6.0 day; in short: as §3
A 172 [16] = assay: Antiproliferative activity against human A172 cells assessed as reduction in cell viability supplemented with fresh medium containing compound every other day for 6 days by CellTiter-Glo assay; format: functional, cell-based; settings: dose microM 0.1-10, time 6.0 day; in short: as §3
[17] = Plasma concentration in Swiss albino mouse at 150 mg/kg, ip administered as single dose measured at 2 hrs post dose by LC-MS/MS method; format: ADME, organism-based; in short: as §5
[18] = target: T1, von Hippel-Lindau disease tumor suppressor/Protein arginine N-methyltransferase 5; assay: Induction of VHL-mediated PRMT5 degradation in human MCF7 cells incubated for 6 days by Western blot analysis; format: cell-based; in short: as §1
MCF7 [19] = assay: Antiproliferative activity against human MCF7 cells incubated for 6 days by CellTiter-Glo assay; format: functional, cell-based; settings: dose microM 0.1-10, time 6.0 day; in short: as §2
PRMT5/MEP50 complex = PRMT5/MEP50 complex (Homo sapiens, UniProt O14744); assay: Inhibition of human PRMT5/MEP50 assessed as reduction in methyltransferase activity using histone 4 peptide as substrate in presence of [3H]SAM incubated for 30 mins; format: protein-complex assay
In short: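 Radiometric FlashPlate assay tracking transfer of the 3H-methyl group from SAM (1 μM) to biotinylated H4 (1–15) peptide by human PRMT5/MEP50 (5 nM). Compounds were preincubated with enzyme and substrate for 20 min at rt. They were tested at 10 concentrations in threefold serial dilution from 5 μM, in duplicate. IC50 is reported as mean ± SD.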

[20] = target: T1, von Hippel-Lindau disease tumor suppressor/Protein arginine N-methyltransferase 5; assay: Induction of VHL-mediated PRMT5 degradation in human MCF7 cells assessed as recovery of PRMT5 level at 5 uM incubated for 6 days followed by compound wash out and measured up to 48 hrs by Western blot analysis; format: cell-based; settings: time 6.0 day
In short: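 Washout: MCF-7 cells treated 6 d with 5 μM, compound removed, and PRMT5 immunoblotted at 0, 12, 24 and 48 h after washout.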
Target sequence in this assay (O14744 whole entry, looked up): as the sequence (O14744 whole entry, looked up) above
Target sequence in this assay (P40337 whole entry, looked up): as the sequence (P40337 whole entry, looked up) above

[21] = target: T1, von Hippel-Lindau disease tumor suppressor/Protein arginine N-methyltransferase 5; assay: Induction of VHL-mediated PRMT5 degradation in human MCF7 cells at 5 uM supplemented with fresh medium containing compound every 2 days for 5 days by LC-MS based LFQ global proteomics analysis; format: cell-based; settings: time 5.0 day; in short: as §4
[22] = Plasma concentration in Swiss albino mouse at 150 mg/kg, ip administered as single dose measured after 12 hrs post dose by LC-MS/MS method; format: ADME, organism-based; in short: as §5
[23] = target: T1, von Hippel-Lindau disease tumor suppressor/Protein arginine N-methyltransferase 5; assay: Induction of VHL-mediated PRMT5 degradation in human MCF7 cells assessed as PRMT5 level at 5 uM incubated for 7 days in presence of neddylation inhibitor MLN4924 by Western blot analysis relative to control; format: cell-based; settings: time 7.0 day
[24] = target: T1, von Hippel-Lindau disease tumor suppressor/Protein arginine N-methyltransferase 5; assay: Induction of VHL-mediated PRMT5 degradation in human A172 cells at 5 uM incubated for 6 days by Western blot analysis; format: cell-based; settings: A 172, time 6.0 day
In short: (§6)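 HeLa, A549, A172 and Jurkat cells exposed to 5 μM for 6 d. Lysis in RIPA buffer with protease inhibitors, then SDS-PAGE, PVDF transfer and immunoblot for PRMT5 with β-actin loading control, ECL detection. Representative of two independent experiments.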

[25] = target: T1, von Hippel-Lindau disease tumor suppressor/Protein arginine N-methyltransferase 5; assay: Induction of VHL-mediated PRMT5 degradation in human Jurkat cells at 5 uM incubated for 6 days by Western blot analysis; format: cell-based; settings: time 6.0 day; in short: as §6
[26] = target: T1, von Hippel-Lindau disease tumor suppressor/Protein arginine N-methyltransferase 5; assay: Induction of VHL-mediated PRMT5 degradation in human MCF7 cells assessed as PRMT5 level at 5 uM incubated for 7 days by Western blot analysis relative to control; format: cell-based; settings: time 7.0 day
[27] = target: T1, von Hippel-Lindau disease tumor suppressor/Protein arginine N-methyltransferase 5; assay: Induction of VHL-mediated PRMT5 degradation in human MCF7 cells assessed as PRMT5 level at 5 uM incubated for 7 days in presence of EPZ015666 by Western blot analysis relative to control; format: cell-based; settings: time 7.0 day
[28] = target: T1, von Hippel-Lindau disease tumor suppressor/Protein arginine N-methyltransferase 5; assay: Induction of VHL-mediated PRMT5 degradation in human HeLa cells at 5 uM incubated for 6 days by Western blot analysis; format: cell-based; settings: time 6.0 day; in short: as §6
[29] = target: von Hippel-Lindau disease tumor suppressor/Agrin (Homo sapiens) (UniProt P40337+O00468); assay: Induction of VHL-mediated AGRN degradation in human MCF7 cells at 5 uM supplemented with fresh medium containing compound every 2 days for 5 days by LC-MS based LFQ global proteomics analysis; format: cell-based; settings: time 5.0 day; in short: as §4
[30] = target: T1, von Hippel-Lindau disease tumor suppressor/Protein arginine N-methyltransferase 5; assay: Induction of VHL-mediated PRMT5 degradation in human MCF7 cells assessed as PRMT5 level at 5 uM incubated for 7 days in presence of VH-298 by Western blot analysis relative to control; format: cell-based; settings: time 7.0 day
[31] = target: T1, von Hippel-Lindau disease tumor suppressor/Protein arginine N-methyltransferase 5; assay: Induction of VHL-mediated PRMT5 degradation in human A549 cells at 5 uM incubated for 6 days by Western blot analysis; format: cell-based; settings: time 6.0 day; in short: as §6
Jurkat [32] = assay: Antiproliferative activity against human Jurkat cells assessed as reduction in cell viability supplemented with fresh medium containing compound every other day for 6 days by CellTiter-Glo assay; format: functional, cell-based; settings: dose microM 0.1-10, time 6.0 day; in short: as §3
[33] = target: T1, von Hippel-Lindau disease tumor suppressor/Protein arginine N-methyltransferase 5; assay: Induction of VHL-mediated PRMT5 degradation in human MCF7 cells at 1 to 5 uM incubated for 6 days by Western blot analysis; format: cell-based; settings: dose microM 1-5, time 6.0 day; in short: as §1

Chain of von Hippel-Lindau disease tumor suppressor/Methylosome protein WDR77 (Homo sapiens) (P40337 whole entry, looked up): as above
Chain of von Hippel-Lindau disease tumor suppressor/Methylosome protein WDR77 (Homo sapiens) (Q9BQA1 whole entry, looked up): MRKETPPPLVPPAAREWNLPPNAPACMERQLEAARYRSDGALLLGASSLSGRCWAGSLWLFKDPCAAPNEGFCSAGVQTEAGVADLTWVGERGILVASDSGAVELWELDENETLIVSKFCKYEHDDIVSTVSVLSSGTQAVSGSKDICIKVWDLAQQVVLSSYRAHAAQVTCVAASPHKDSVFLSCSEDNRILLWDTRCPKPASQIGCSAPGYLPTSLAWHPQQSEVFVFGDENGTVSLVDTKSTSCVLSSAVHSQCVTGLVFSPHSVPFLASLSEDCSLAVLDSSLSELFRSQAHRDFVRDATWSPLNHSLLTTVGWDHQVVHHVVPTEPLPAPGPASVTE
Chain of von Hippel-Lindau disease tumor suppressor/Agrin (Homo sapiens) (O00468 whole entry, looked up): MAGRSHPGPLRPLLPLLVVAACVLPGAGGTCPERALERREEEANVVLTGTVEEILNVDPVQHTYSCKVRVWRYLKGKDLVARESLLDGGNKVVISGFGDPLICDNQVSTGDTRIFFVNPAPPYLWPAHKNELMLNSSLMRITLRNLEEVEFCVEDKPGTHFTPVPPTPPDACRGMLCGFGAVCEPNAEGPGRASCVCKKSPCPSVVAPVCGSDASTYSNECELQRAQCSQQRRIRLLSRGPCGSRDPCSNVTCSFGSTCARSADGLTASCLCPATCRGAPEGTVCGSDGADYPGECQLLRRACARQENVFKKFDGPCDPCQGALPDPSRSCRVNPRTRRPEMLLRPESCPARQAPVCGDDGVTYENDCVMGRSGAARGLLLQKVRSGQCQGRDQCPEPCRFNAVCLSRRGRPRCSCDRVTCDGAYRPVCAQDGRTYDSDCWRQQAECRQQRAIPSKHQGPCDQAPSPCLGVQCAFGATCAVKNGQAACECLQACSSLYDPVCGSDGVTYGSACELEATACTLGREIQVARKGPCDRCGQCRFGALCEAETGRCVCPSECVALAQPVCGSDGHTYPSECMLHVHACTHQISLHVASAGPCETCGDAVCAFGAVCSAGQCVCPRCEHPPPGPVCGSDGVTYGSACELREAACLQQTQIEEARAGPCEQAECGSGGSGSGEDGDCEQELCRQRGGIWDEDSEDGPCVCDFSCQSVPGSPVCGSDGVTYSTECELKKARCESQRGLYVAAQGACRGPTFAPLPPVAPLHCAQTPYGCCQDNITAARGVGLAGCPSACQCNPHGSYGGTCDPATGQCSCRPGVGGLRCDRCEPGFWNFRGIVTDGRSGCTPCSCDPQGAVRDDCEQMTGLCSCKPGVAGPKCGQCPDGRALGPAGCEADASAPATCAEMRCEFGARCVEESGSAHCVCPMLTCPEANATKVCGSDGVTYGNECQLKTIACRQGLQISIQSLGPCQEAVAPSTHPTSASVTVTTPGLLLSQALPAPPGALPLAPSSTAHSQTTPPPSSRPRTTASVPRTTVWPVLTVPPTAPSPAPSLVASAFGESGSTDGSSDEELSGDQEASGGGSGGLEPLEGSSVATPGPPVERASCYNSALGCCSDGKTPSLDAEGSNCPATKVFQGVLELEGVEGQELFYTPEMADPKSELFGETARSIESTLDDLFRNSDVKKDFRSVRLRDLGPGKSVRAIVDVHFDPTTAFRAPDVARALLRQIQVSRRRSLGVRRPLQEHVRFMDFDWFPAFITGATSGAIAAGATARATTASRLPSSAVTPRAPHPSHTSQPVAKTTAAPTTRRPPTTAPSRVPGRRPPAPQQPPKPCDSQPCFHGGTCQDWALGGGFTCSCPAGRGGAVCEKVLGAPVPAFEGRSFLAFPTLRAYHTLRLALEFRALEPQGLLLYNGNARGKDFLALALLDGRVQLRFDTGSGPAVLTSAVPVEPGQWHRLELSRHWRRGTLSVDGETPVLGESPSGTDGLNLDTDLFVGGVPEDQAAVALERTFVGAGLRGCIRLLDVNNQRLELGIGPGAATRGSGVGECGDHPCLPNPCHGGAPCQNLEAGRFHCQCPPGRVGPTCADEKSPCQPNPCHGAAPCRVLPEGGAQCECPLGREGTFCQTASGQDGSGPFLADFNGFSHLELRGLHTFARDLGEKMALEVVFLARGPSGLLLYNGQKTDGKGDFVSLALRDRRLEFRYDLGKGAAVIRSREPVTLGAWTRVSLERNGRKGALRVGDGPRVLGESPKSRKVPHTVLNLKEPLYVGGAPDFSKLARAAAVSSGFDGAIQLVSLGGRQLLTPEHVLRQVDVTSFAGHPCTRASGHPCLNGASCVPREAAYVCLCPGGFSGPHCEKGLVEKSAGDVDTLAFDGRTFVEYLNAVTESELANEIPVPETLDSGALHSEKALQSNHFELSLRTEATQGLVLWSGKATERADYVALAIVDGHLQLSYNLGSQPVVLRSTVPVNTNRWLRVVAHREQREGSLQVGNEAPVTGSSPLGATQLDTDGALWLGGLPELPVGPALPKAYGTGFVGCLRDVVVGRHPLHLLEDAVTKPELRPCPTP
Chain of von Hippel-Lindau disease tumor suppressor/Agrin (Homo sapiens) (P40337 whole entry, looked up): as the sequence (P40337 whole entry, looked up) above
Chain of PRMT5/MEP50 complex (O14744 whole entry): as the sequence (O14744 whole entry, looked up) above
Chain of PRMT5/MEP50 complex (Q9BQA1 whole entry, further chain): as the sequence (Q9BQA1 whole entry, looked up) above

Activity [1]: inactive
SMILES: Cc1ncsc1-c1ccc(CNC(=O)[C@@H]2C[C@@H](O)CN2C(=O)[C@@H](NC(=O)CCCCCCCCCC(=O)N2CC(Nc3cc(C(=O)NC[C@H](O)CN4CCc5ccccc5C4)ncn3)C2)C(C)(C)C)cc1

Activity [4]: inactive
Activity [6]: Dose-dependent effect
SMILES: O=C(NC[C@H](O)CN1CCc2ccccc2C1)c1cc(NC2COC2)ncn1
Activity (HeLa [5]): Active
Activity (Jurkat [7]): Active
Activity (A 172 [8]): Active
Activity (A549 [9]): Active

Activity [33]: Active
SMILES: Cc1ncsc1-c1ccc(CNC(=O)[C@@H]2C[C@@H](O)CN2C(=O)[C@@H](NC(=O)COCCOCCOCCOCCOCC(=O)N2CC(Nc3cc(C(=O)NC[C@H](O)CN4CCc5ccccc5C4)ncn3)C2)C(C)(C)C)cc1

Continued, compound first:

SMILES: Cc1ncsc1-c1ccc([C@H](C)NC(=O)[C@@H]2C[C@@H](O)CN2C(=O)[C@@H](NC(=O)COCCOCCOCCOCCOCC(=O)N2CC(Nc3cc(C(=O)NC[C@H](O)CN4CCCCC4)ncn3)C2)C(C)(C)C)cc1
Activity (MCF7 [2]): inactive
inhibition [3]: 58%
Activity [4]: inactive

SMILES: Cc1ncsc1-c1ccc([C@H](C)NC(=O)[C@@H]2C[C@@H](O)CN2C(=O)[C@@H](NC(=O)COCCOCCOCCOCCOCC(=O)N2CC(Nc3cc(C(=O)NC[C@H](O)CN4CCc5ccccc5C4)ncn3)C2)C(C)(C)C)cc1
Activity [10]: Active
fold change (FC) [11]: 0.51
Activity [12]: Non-Toxic
Emax [13]: 74%
Activity (A549 [14]): Dose-dependent effect
Activity (HeLa [15]): Dose-dependent effect
Activity (A 172 [16]): Dose-dependent effect
concentration at 2 h [17]: 14 µM
DC50 [18]: 1100 nM
Activity ([18]; time 6.0 day): Dose-dependent effect
Activity (MCF7 [19]): Dose-dependent effect
Activity [6]: Dose-dependent effect
IC50 (PRMT5/MEP50 complex): 18 nM
Activity [20]: Active
Activity [21]: Active
concentration at 12 h [22]: > 0.1 µM
fold change (FC) [23]: 0.59
Activity [24]: Active
Activity [25]: Active
fold change (FC) [26]: 0.32
fold change (FC) [27]: 0.61
Activity [28]: Active
Activity [29]: Active
fold change (FC) [30]: 0.53
Activity [31]: Active
Activity (Jurkat [32]): Dose-dependent effect
